Data published in ChEMBL document CHEMBL2331265, “Physangulidine A, a withanolide from Physalis angulata, perturbs the cell cycle and induces cell death by apoptosis in prostate cancer cells” (2013).
Active and inactive are the calls of the source. No cut-off for these calls is given here.

Experiments:
[1] = test system: DU-145; assay: Inhibition of mitosis in human DU145 cells assessed as abnormal mitosis at 10 uM after 48 hrs by fluorescent microscopy; assay type: functional, cell-based
Method in brief: (§1)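 DU145 plated at 2.5 × 10^4 on glass coverslips, 18 h. Then 10 μM compound for 24 or 48 h, or DMSO for 48 h. Fixed in 4% paraformaldehyde, permeabilized with 0.1% Triton X-100, blocked with 3% BSA. Stained with Alexa Fluor 488 anti-α-tubulin (60 min) and DAPI, then imaged by confocal microscopy for aberrant mitotic figures.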

[2] = test system: DU-145; assay: Inhibition of mitosis in human DU145 cells assessed as condensed chromosomes and mitotic spindles formation at 10 uM after 24 hrs by fluorescent microscopy; assay type: functional, cell-based; method in brief: as §1
[3] = test system: DU-145; assay: Induction of apoptosis in human DU145 cells assessed as DNA fragmentation formation at 10 uM after 48 to 72 hrs […]; assay type: functional, cell-based
Method in brief: (§2)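 Cells (2 × 10^6, adherent plus floating) collected after 10 μM compound or DMSO. Lysed in 1% NP-40/EDTA/Tris, treated with RNase A (1 h, 37 °C) then proteinase K (1 h, 50 °C). Phenol–chloroform extracted, precipitated with isopropanol. Run on a 1.8% agarose gel, ethidium bromide stained, UV read for the oligonucleosomal DNA ladder.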

[4] = test system: PC-3; assay: Induction of apoptosis in human PC3 cells assessed as DNA fragmentation formation at 10 uM after 48 to 72 hrs […]; assay type: functional, cell-based; method in brief: as §2
[5] = test system: PC-3; assay: Induction of apoptosis in human PC3 cells assessed as PARP-1 cleavage at 10 uM after 24 to 72 hrs by immunoblotting; assay type: functional, cell-based
Method in brief: (§3)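 Cells treated with 10 μM compound or DMSO over a time course. Lysed in Tris/NaCl/EDTA/deoxycholate/IGEPAL buffer, pH 7.5, with protease and phosphatase inhibitors. Protein measured by BCA and equal amounts immunoblotted. Membranes blocked in 5% milk, then probed overnight at 4 °C with anti-PARP-1 (200 ng/mL; full length 116 kDa, cleaved 89 kDa) or anti-cleaved caspase-3 (1:1000). GAPDH loading control, chemiluminescent detection.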

[6] = test system: PC-3; assay: Induction of apoptosis in human PC3 cells assessed as caspase-3 activation at 10 uM after 24 to 72 hrs by immunoblotting; assay type: functional, cell-based; method in brief: as §3
[7] = test system: DU-145; assay: Induction of apoptosis in human DU145 cells assessed as PARP-1 cleavage at 10 uM after 24 hrs by immunoblotting; assay type: functional, cell-based; method in brief: as §3
[8] = test system: DU-145; assay: Induction of apoptosis in human DU145 cells assessed as caspase-3 activation at 10 uM after 24 hrs by immunoblotting; assay type: functional, cell-based; method in brief: as §3
[9] = test system: DU-145; assay: Induction of apoptosis in human DU145 cells assessed as caspase-3 activation at 10 uM after 48 to 72 hrs by immunoblotting; assay type: functional, cell-based; method in brief: as §3
[10] = test system: DU-145; assay: Induction of apoptosis in human DU145 cells assessed as PARP-1 cleavage at 10 uM after 48 to 72 hrs by immunoblotting; assay type: functional, cell-based; method in brief: as §3
[11] = test system: DU-145; assay: Induction of apoptosis in human DU145 cells assessed as early apoptotic cells at 10 uM after 72 hrs using annexin V and propidium iodide staining by flow cytometric analysis relative to control; assay type: functional
Method in brief: (§4)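 DU145 plated at 2 × 10^5 per well and adhered 18 h. Then 5 or 10 μM compound, DMSO or untreated, for 24, 48 or 72 h. Trypsinized, PBS-washed, stained with annexin V-FITC plus propidium iodide. By flow cytometry, quadrants scored as viable, apoptotic (annexin+/PI−), necrotic (PI+ only) or late apoptotic/necrotic (double positive).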

[12] = test system: DU-145; assay: Induction of apoptosis in human DU145 cells assessed as viable cells at 10 uM after 72 hrs using annexin V and propidium iodide staining by flow cytometric analysis relative to control; assay type: functional; settings: DU-145, 72 h, read-out: Activity; method in brief: as §4
[13] = test system: DU-145; assay: Induction of apoptosis in human DU145 cells assessed as late apoptotic cells at 10 uM after 72 hrs using annexin V and propidium iodide staining by flow cytometric analysis relative to control; assay type: functional; method in brief: as §4
[14] = test system: DU-145; assay: Induction of apoptosis in human DU145 cells assessed as necrotic cells at 10 uM after 72 hrs using annexin V and propidium iodide staining by flow cytometric analysis relative to control; assay type: functional; method in brief: as §4
[15] = test system: DU-145; assay: Induction of apoptosis in human DU145 cells assessed as early apoptotic cells at 10 uM after 48 hrs using annexin V and propidium iodide staining by flow cytometric analysis relative to control; assay type: functional; method in brief: as §4
[16] = test system: DU-145; assay: Induction of apoptosis in human DU145 cells assessed as viable cells at 10 uM after 48 hrs using annexin V and propidium iodide staining by flow cytometric analysis relative to control; assay type: functional; settings: DU-145, 48 h, read-out: Activity; method in brief: as §4
[17] = test system: DU-145; assay: Induction of apoptosis in human DU145 cells assessed as necrotic cells at 10 uM after 48 hrs using annexin V and propidium iodide staining by flow cytometric analysis relative to control; assay type: functional; method in brief: as §4
[18] = test system: DU-145; assay: Induction of apoptosis in human DU145 cells assessed as late apoptotic cells at 10 uM after 48 hrs using annexin V and propidium iodide staining by flow cytometric analysis relative to control; assay type: functional; method in brief: as §4
[19] = test system: DU-145; assay: Induction of apoptosis in human DU145 cells assessed as early apoptotic cells at 10 uM after 24 hrs using annexin V and propidium iodide staining by flow cytometric analysis relative to control; assay type: functional; method in brief: as §4
[20] = test system: DU-145; assay: Induction of apoptosis in human DU145 cells assessed as viable cells at 10 uM after 24 hrs using annexin V and propidium iodide staining by flow cytometric analysis relative to control; assay type: functional; settings: DU-145, 24 h, read-out: Activity; method in brief: as §4
[21] = test system: DU-145; assay: Induction of apoptosis in human DU145 cells assessed as late apoptotic cells at 10 uM after 24 hrs using annexin V and propidium iodide staining by flow cytometric analysis relative to control; assay type: functional; method in brief: as §4
[22] = test system: DU-145; assay: Induction of apoptosis in human DU145 cells assessed as necrotic cells at 10 uM after 24 hrs using annexin V and propidium iodide staining by flow cytometric analysis relative to control; assay type: functional; method in brief: as §4
[23] = test system: DU-145; assay: Induction of apoptosis in human DU145 cells using annexin V and propidium iodide staining at 5 uM after 72 hrs by flow cytometric analysis; assay type: functional; method in brief: as §4
[24] = test system: DU-145; assay: Antiproliferative activity against human DU145 cells by SRB assay; assay type: functional
[25] = test system: DU-145; assay: Inhibition of colony formation in human DU145 cells at 2.5 to 10 uM after 10 days by clonogenic assay; assay type: functional, cell-based
Method in brief: (§5)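 DU145 or PC3 plated at 3 × 10^2 per well and adhered 18 h. Then 2.5, 5 or 10 μM compound, DMSO or medium alone. Grown 10 days until colonies were visible. Colonies fixed in 4% paraformaldehyde and stained with 0.25% crystal violet in 25% methanol.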

[26] = test system: PC-3; assay: Inhibition of colony formation in human PC3 cells at 2.5 to 10 uM after 10 days by clonogenic assay; assay type: functional, cell-based; method in brief: as §5
[27] = test system: DU-145; assay: Antiproliferative activity against human DU145 cells at 10 uM; assay type: functional, cell-based
Method in brief: (§6)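 DU145 in DMEM and PC3 in F-12K, each with 10% FBS and penicillin/streptomycin, at 37 °C, 5% CO2. Compound added directly to the medium. Antiproliferative activity read after three days of treatment.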

[28] = test system: PC-3; assay: Antiproliferative activity against human PC3 cells at 10 uM; assay type: functional, cell-based; method in brief: as §6
[29] = test system: DU-145; assay: Cell cycle arrest in human DU145 cells assessed as accumulation at G1 phase at 10 uM after 24 hrs using propidium iodide staining by flow cytometry (reference value: 39%); assay type: functional
[30] = test system: DU-145; assay: Cell cycle arrest in human DU145 cells assessed as accumulation at S phase at 10 uM after 24 hrs using propidium iodide staining by flow cytometry (reference value: 28%); assay type: functional
[31] = test system: DU-145; assay: Cell cycle arrest in human DU145 cells assessed as accumulation at G2/M phase at 10 uM after 24 hrs using propidium iodide staining by flow cytometry (reference value: 31%); assay type: functional
[32] = test system: DU-145; assay: Cell cycle arrest in human DU145 cells assessed as accumulation at G1 phase at 10 uM after 48 hrs using propidium iodide staining by flow cytometry (reference value: 37%); assay type: functional
[33] = test system: DU-145; assay: Cell cycle arrest in human DU145 cells assessed as accumulation at S phase at 10 uM after 48 hrs using propidium iodide staining by flow cytometry (reference value: 25%); assay type: functional
[34] = test system: DU-145; assay: Cell cycle arrest in human DU145 cells assessed as accumulation at G2/M phase at 10 uM after 48 hrs using propidium iodide staining by flow cytometry (reference value: 36%); assay type: functional
[35] = test system: DU-145; assay: Induction of cell death in human DU145 cells at 10 uM after 72 hrs by trypan blue exclusion assay; assay type: functional
Method in brief: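 DU145 left untreated, or given 10 μM compound or DMSO, for 72 h. All adherent and floating cells harvested, stained with trypan blue and counted at once. Result is % blue (nonviable) cells, mean of three independent experiments with standard error.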

[36] = test system: DU-145; assay: Induction of apoptosis in human DU145 cells using annexin V and propidium iodide staining at 5 uM after 24 hrs by flow cytometric analysis; assay type: functional; method in brief: as §4
[37] = test system: DU-145; assay: Induction of apoptosis in human DU145 cells using annexin V and propidium iodide staining at 5 uM after 48 hrs by flow cytometric analysis; assay type: functional; method in brief: as §4

## C[C@@H]1CC[C@H]2[C@H]3[C@H](O[C@]4([C@]5(O)CC6(C)C(=O)OC5C[C@@]6(C)O)CC[C@@]31O4)[C@H]1O[C@]13CC=CC(=O)[C@]23C [PHYSANGULIDINE A]
[1]
  inhibition: Active
[2]
  inhibition: Active
[3]
  Activity: Active
[4]
  Activity: Active
[5]
  Activity: Active
[6]
  Activity: Active
[7]
  Activity: inactive
[8]
  Activity: inactive
[9]
  Activity: Active
[10]
  Activity: Active
[11]
  Activity: 46.4%
[12]
  viability at 10 µM: 24.9%
[13]
  Activity: 28.4%
[14]
  Activity: 0.308%
[15]
  Activity: 32.3%
[16]
  viability at 10 µM: 53.2%
[17]
  Activity: 0.604%
[18]
  Activity: 13.9%
[19]
  Activity: 7.44%
[20]
  viability at 10 µM: 88.1%
[21]
  Activity: 3.71%
[22]
  Activity: 0.77%
[23]
  Activity: 11.5%
[24]
  GI50: 3.6 µM
[25]
  inhibition: Active
[26]
  inhibition: Active
[27]
  inhibition: Active
[28]
  inhibition: Active
[29]
  Activity: 8%
[30]
  Activity: 37%
[31]
  Activity: 49%
[32]
  Activity: 7%
[33]
  Activity: 12%
[34]
  Activity: 66%
[35]
  Activity: 90%
[36]
  Activity: 5.2%
[37]
  Activity: 9.2%
